# Published values gathered from unrelated publications.
# Protocols differ between the studies behind these lines.
# Target: Angiopoietin-1 receptor (TEK, Homo sapiens, UniProt Q02763)
Structure (SMILES),observed,mode,method,concentration,measurement,value
O=c1[nH]c2ccccc2n1C1CCN(Cc2ccc(-c3[nH]c4cc5ncnc5cc4nc3-c3ccccc3)cc2)CC1,cell-free assay,,,0.5 µM,remaining signal,102%
COCc1c(-c2cc3cc(C)cc(OC)c3s2)c2c(N)ncnn2c1CN1CCNC(=O)C1,cell-free assay,,competition with immobilised ligand,1 µM,inhibition,89%
O=C(NCc1ncc(C(F)(F)F)cc1Cl)c1ccc2c(c1)C1(CCS(=O)(=O)CC1)[C@@H](C1CC1)N2S(=O)(=O)c1ccc(F)cc1,cell-free assay,,competition with immobilised ligand,1 µM,remaining binding,96%
COc1cc(Nc2ncc(F)c(Nc3ccc4c(n3)NC(=O)C(C)(C)O4)n2)cc(OC)c1OC,binding,,,10 µM,inhibition,94%
CC(C)(C)c1cc(C=C(C#N)C#N)cc(Br)c1O,enzyme activity,inhibitor,,0.5 µM,remaining activity,97.9%
Cn1cncc1[C@@](O)(COc1ccc(C#N)cc1-c1ccc(OC(F)(F)F)cc1)c1ccc(C#N)cc1,cell-free assay,,competition with immobilised ligand,1 µM,remaining binding,92%
Cn1cc(-c2cc(F)cc(N3CCn4c(cc5c4CCCC5)C3=O)c2CO)cc(Nc2ccc(N3CCN(C4COC4)CC3)cn2)c1=O,enzyme activity,inhibitor,,0.1 µM,inhibition,7%
COc1ncccc1-c1cnn2ccc(N3CCN(C(=O)OC(C)C)CC3)nc12,binding,,competition with immobilised ligand,1 µM,remaining binding,98%
Nc1ncc(-c2nc(N3CCOCC3)nc(N3CCOCC3)n2)c(C(F)F)n1,cell-free assay,,competition with immobilised ligand,10 µM,remaining binding,99%
Cc1nn(C)cc1-c1nc2c(N3CCN(Cc4ccc(Cl)cc4)CC3)c(Cl)cnc2[nH]1,binding,,competition with immobilised ligand,1 µM,remaining binding,56%
